ChEMBL document CHEMBL4433205, “Dual Pharmacophores Explored via Structure-Activity Relationship (SAR) Matrix: Insights into Potent, Bifunctional Opioid Ligand Design” (J Med Chem, 2019)
pEC50, pKi: −log10 of the molar value. Active and inactive are the calls of the source.

Columns and labels:
[1] = biological target: Delta-type opioid receptor (Rattus norvegicus) (UniProt P33533); test: Agonist activity at rat delta opioid receptor expressed in rat C6 cell membranes assessed as stimulation of [35S]GTPgammaS binding incubated for 1 hr relative to DPDPE; type: functional
[2] = biological target: Mu-type opioid receptor (Rattus norvegicus) (UniProt P33535); test: Agonist activity at rat mu opioid receptor expressed in rat C6 glioma cell membranes assessed as stimulation of [35S]GTPgammaS binding measured after 1 hr relative to DAMGO; type: functional
[3] = biological target: T1, Kappa-type opioid receptor (Homo sapiens, UniProt P41145); test: Agonist activity at human kappa opioid receptor expressed in CHO cell membranes assessed as stimulation of [35S]GTPgammaS binding measured after 1 hr; type: functional; settings: for EC50: cho; for pEC50: read-out: EC50
[4] = biological target: T1, Kappa-type opioid receptor; test: Agonist activity at human kappa opioid receptor expressed in CHO cell membranes assessed as stimulation of [35S]GTPgammaS binding to G protein incubated for 1 hr relative to U69,593; type: functional
[5] = biological target: T2, Delta-type opioid receptor (Rattus norvegicus, UniProt P33533); test: Agonist activity at rat delta opioid receptor expressed in rat C6 cell membranes assessed as stimulation of [35S]GTPgammaS binding measured after 1 hr; type: functional; settings: for EC50: c6; for pEC50: read-out: EC50
Mus musculus = test: Antinociceptive activity in C57BL/6 mouse assessed as increase in latency to tail withdrawal up to 10 mg/kg, ip administered at 30 mins interval measured during compound dosing by warm water tail withdrawal assay relative to control; type: functional
Procedure, shortened: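 Male C57BL/6 mice, 20–30 g, 8–16 weeks. Saline ip, baseline latency 30 min later; then cumulative ip doses 1, 3.2, 10 mg/kg in 5% DMSO/saline at 30 min intervals, latency read 30 min after each. Tail tip (2–3 cm) in 50°C water, 20 s cutoff; expressed as % MPE (MPE = 20 s).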

Mu-type opioid receptor [6] = biological target: T3, Mu-type opioid receptor (Rattus norvegicus, UniProt P33535); test: Agonist activity at rat mu opioid receptor expressed in rat C6 cell membranes assessed as stimulation of [35S]GTPgammaS binding measured after 1 hr; type: functional
Procedure, shortened: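 Membranes (10–20 μg protein/tube) from stably transfected cells incubated 1 h at 25°C in 50 mM Tris-HCl, 100 mM NaCl, 5 mM MgCl2, pH 7.4, with 0.1 nM [35S]-GTPγS, 30 μM GDP and varying test concentrations; filtration, scintillation counting.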

Rattus norvegicus = species on record: Rattus norvegicus; test: Selectivity ratio of Ki for rat delta opioid receptor expressed in rat C6 cell membranes to Ki for rat mu opioid receptor expressed in rat C6 cell membranes; type: cell-based
Procedure, shortened: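 Competition binding against 0.2 nM [3H]-diprenorphine, using C6 membranes expressing rat MOR or rat DOR (20 μg protein/tube). Run in 50 mM Tris-HCl pH 7.4, 1 h at room temperature with shaking, then filtration and scintillation counting. Nonspecific binding with 10 μM naloxone.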

[7] = biological target: T1, Kappa-type opioid receptor; test: Displacement of [3H]diprenorphine from human kappa opioid receptor expressed in CHO cell membranes measured after 1 hr by liquid scintillation counting method
Procedure, shortened: (§1)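 Competition with 0.2 nM [3H]-diprenorphine on membranes (20 μg protein/tube) from stably transfected cells in 50 mM Tris-HCl pH 7.4, 1 h at room temperature with shaking; GF/C filtration, three washes, scintillation counting. Nonspecific binding defined with 10 μM naloxone.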

[8] = biological target: T2, Delta-type opioid receptor; test: Displacement of [3H]diprenorphine from rat delta opioid receptor expressed in rat C6 cell membranes measured after 1 hr by liquid scintillation counting method
Mu-type opioid receptor [9] = biological target: T3, Mu-type opioid receptor; test: Displacement of [3H]diprenorphine from rat mu opioid receptor expressed in rat C6 cell membranes measured after 1 hr by liquid scintillation counting method; procedure, shortened: as §1
[10] = Lipophilicity, log P of the compound; type: physicochemical; settings: octanol/water

Delta-type opioid receptor (Rattus norvegicus), sequence (P33533 whole entry): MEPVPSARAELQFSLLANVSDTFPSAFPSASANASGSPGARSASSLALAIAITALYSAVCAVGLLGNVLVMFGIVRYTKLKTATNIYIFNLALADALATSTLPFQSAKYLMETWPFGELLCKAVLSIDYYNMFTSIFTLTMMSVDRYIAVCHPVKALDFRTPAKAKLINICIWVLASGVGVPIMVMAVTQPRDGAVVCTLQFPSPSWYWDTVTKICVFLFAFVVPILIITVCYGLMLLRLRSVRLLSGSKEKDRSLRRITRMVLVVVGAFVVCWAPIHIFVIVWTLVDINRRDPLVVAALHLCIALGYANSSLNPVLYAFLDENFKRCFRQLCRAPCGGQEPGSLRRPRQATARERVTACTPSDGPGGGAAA
T2 sequence (P33533 whole entry): as above
Mu-type opioid receptor (Rattus norvegicus), sequence (P33535 whole entry): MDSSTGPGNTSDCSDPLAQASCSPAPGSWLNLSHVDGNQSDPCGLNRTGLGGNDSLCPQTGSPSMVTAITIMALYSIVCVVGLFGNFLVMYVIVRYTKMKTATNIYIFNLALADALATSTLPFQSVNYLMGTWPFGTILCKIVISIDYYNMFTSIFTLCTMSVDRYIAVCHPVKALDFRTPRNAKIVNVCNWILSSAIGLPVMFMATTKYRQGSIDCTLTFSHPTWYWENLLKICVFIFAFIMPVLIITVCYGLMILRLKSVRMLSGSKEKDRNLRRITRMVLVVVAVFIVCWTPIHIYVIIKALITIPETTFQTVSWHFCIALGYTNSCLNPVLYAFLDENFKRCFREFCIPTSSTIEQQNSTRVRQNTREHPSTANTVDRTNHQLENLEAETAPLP
T3 sequence (P33535 whole entry): as above
T1 sequence (P41145 whole entry): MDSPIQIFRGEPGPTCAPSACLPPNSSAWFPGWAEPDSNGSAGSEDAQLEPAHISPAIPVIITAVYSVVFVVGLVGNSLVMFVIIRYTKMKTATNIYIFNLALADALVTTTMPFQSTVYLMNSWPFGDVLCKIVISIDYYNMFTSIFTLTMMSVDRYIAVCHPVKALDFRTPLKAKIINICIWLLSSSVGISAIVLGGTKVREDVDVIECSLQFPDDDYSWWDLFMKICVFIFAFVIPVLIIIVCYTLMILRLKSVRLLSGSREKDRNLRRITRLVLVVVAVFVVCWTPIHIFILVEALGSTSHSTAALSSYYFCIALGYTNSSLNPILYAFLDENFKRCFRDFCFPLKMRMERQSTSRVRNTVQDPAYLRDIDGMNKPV

Compound | Efficacy [1] | Efficacy [2] | EC50 [3] | Efficacy [4] | EC50 [5] | MPE (Mus musculus) | pEC50 (Mu-type opioid receptor [6]) | Ratio Ki (Rattus norvegicus) | pKi [7] | pKi [8] | pKi (Mu-type opioid receptor [9]) | logP [10] | pEC50 [5] | pEC50 [3]
CC(=O)N1CC[C@@H](NC(=O)[C@@H](N)Cc2c(C)cc(O)cc2C)c2cc(Cc3ccc4c(c3)OCCO4)ccc21.O=C(O)C(F)(F)F | inactive | 45% | Not Active | inactive | Not Active | 75% | 7.89 | 2 | 6.85 | 9.08 | 9.42 | 3.1 | – | –
Cc1cc(O)cc(C)c1C[C@H](N)C(=O)N[C@@H]1CCN(C(=O)c2ccccc2)c2ccc(Cc3ccccc3)cc21 | – | – | – | – | – | – | – | – | – | – | – | 4.6 | – | –
CC(=O)N1CC[C@@H](NC(=O)[C@@H](N)Cc2c(C)cc(O)cc2C)c2cc(Cc3cnc4ccccc4c3)ccc21.O=C(O)C(F)(F)F | 35% | 76% | Not Active | inactive | – | 60% | 8.96 | 1 | 7.28 | 9.70 | 9.82 | 3.2 | 8.24 | –
Cc1cc(O)cc(C)c1C[C@H](N)C(=O)N[C@@H]1CCN(C(=O)c2ccccc2)c2ccc(CN3CCc4ccccc4C3)cc21.O=C(O)C(F)(F)F | inactive | 93% | Not Active | inactive | Not Active | inactive | 8.38 | 11 | 6.80 | 8.40 | 9.43 | 4.5 | – | –
Cc1cc(O)cc(C)c1C[C@H](N)C(=O)N[C@@H]1CCNc2ccc(CN3CCc4ccccc4C3)cc21.O=C(O)C(F)(F)F | inactive | 105% | – | 25% | Not Active | inactive | 9.40 | – | 8.66 | 8.51 | 10.52 | 3.7 | – | 7.05
Cc1cc(O)cc(C)c1C[C@H](N)C(=O)N[C@@H]1CCN(S(C)(=O)=O)c2ccc(Cc3cnc4ccccc4c3)cc21.O=C(O)C(F)(F)F | inactive | 96% | Not Active | inactive | Not Active | 50% | 9.59 | 3 | 8.15 | 9.19 | 9.64 | 3.1 | – | –
Cc1cc(O)cc(C)c1C[C@H](N)C(=O)N[C@@H]1CCN(S(C)(=O)=O)c2ccc(Cc3ccc4c(c3)OCCO4)cc21.O=C(O)C(F)(F)F | inactive | 47% | – | 39% | Not Active | 70% | 8.05 | 21 | 7.34 | 8.82 | 10.15 | 3 | – | < 6.30
Cc1cc(O)cc(C)c1C[C@H](N)C(=O)N[C@@H]1CCNc2ccc(Cc3ccc4ccccc4c3)cc21 | – | – | – | – | – | – | – | – | – | – | – | 4.9 | – | –
Cc1cc(O)cc(C)c1C[C@H](N)C(=O)N[C@@H]1CCN(C(=O)c2ccccc2)c2ccc(Cc3cc4ccccc4o3)cc21.O=C(O)C(F)(F)F | inactive | 58 to 64% | Not Active | inactive | Not Active | inactive | 7.92 | 2 | 7.00 | 9.19 | 9.46 | 5.2 | – | –
CC(=O)N1CC[C@@H](NC(=O)[C@@H](N)Cc2c(C)cc(O)cc2C)c2cc(Cc3ccc4ccccc4c3)ccc21 | – | – | – | – | – | – | – | – | – | – | – | 4.5 | – | –
Cc1cc(O)cc(C)c1C[C@H](N)C(=O)N[C@@H]1CCN(C(=O)C2CC2)c2ccc(CN3CCc4ccccc4C3)cc21.O=C(O)C(F)(F)F | inactive | 95% | Not Active | inactive | Not Active | 60% | 9.28 | 7 | 7.40 | 9.06 | 9.92 | 3.8 | – | –
Cc1cc(O)cc(C)c1C[C@H](N)C(=O)N[C@@H]1CCNc2ccc(Cc3cc4ccccc4o3)cc21.O=C(O)C(F)(F)F | inactive | 98% | Not Active | inactive | Not Active | 50% | 8.96 | 44 | 7.40 | 8.30 | – | 4.3 | – | –
CC(=O)N1CC[C@@H](NC(=O)[C@@H](N)Cc2c(C)cc(O)cc2C)c2cc(Cc3cc4ccccc4o3)ccc21 | 30% | 86% | – | 33% | – | inactive | 8.72 | 6 | 7.24 | 9.14 | 9.92 | 3.9 | 8.80 | < 6.30
Cc1cc(O)cc(C)c1C[C@H](N)C(=O)N[C@@H]1CCN(C(=O)C2CC2)c2ccc(Cc3cc4ccccc4o3)cc21.O=C(O)C(F)(F)F | 52% | 89% | Not Active | inactive | – | inactive | 9.05 | – | 7.01 | 9.59 | 10.30 | 4.5 | 8.43 | –
Cc1cc(O)cc(C)c1C[C@H](N)C(=O)N[C@@H]1CCN(C(=O)c2ccccc2)c2ccc(Cc3cnc4ccccc4c3)cc21.O=C(O)C(F)(F)F | – | 43% | Not Active | inactive | Not Active | 100% | 9.00 | – | 7.00 | 9.13 | 10.40 | – | – | –
Cc1cc(O)cc(C)c1C[C@H](N)C(=O)N[C@@H]1CCN(S(C)(=O)=O)c2ccc(Cc3ccc4ccccc4c3)cc21.O=C(O)C(F)(F)F | inactive | 102% | Not Active | inactive | Not Active | inactive | 9.64 | 24 | 7.57 | 9.02 | 10.40 | 4.4 | – | –
Cc1cc(O)cc(C)c1C[C@H](N)C(=O)N[C@@H]1CCNc2ccc(Cc3ccc4c(c3)OCCO4)cc21.O=C(O)C(F)(F)F | inactive | 88% | Not Active | inactive | Not Active | inactive | 8.14 | 16 | – | – | – | 3.5 | – | –
Cc1cc(O)cc(C)c1C[C@H](N)C(=O)N[C@@H]1CCN(C(=O)C2CC2)c2ccc(Cc3ccccc3)cc21 | – | – | – | – | – | – | – | – | – | – | – | 3.9 | – | –
Cc1cc(O)cc(C)c1C[C@H](N)C(=O)N[C@@H]1CCN(C(=O)C2CC2)c2ccc(Cc3cnc4ccccc4c3)cc21.O=C(O)C(F)(F)F | 84% | 47% | Not Active | inactive | – | inactive | 9.47 | 2 | 7.08 | 10.10 | 10.30 | 3.8 | 9.15 | –
CC(=O)N1CC[C@@H](NC(=O)[C@@H](N)Cc2c(C)cc(O)cc2C)c2cc(Cc3ccccc3)ccc21 | – | – | – | – | – | – | – | – | – | – | – | 3.4 | – | –
